Reference: article PMC7723353 (Revista do Instituto de Medicina Tropical de São Paulo, 2020)

Legend:
[1] = test system: Zika virus (clinical isolate, IMT17); test: Anti-ZIKV viral plaque reduction assay in Vero cells; type: cell-based; settings: for EC50: 96 h, read-out: Anti-ZIKV activity EC50; for Selectivity index (SI): ratio between cytotoxicity and antiviral activity (CC50/EC50), Vero cells
Summary of the method: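 ZIKV clinical isolate IMT17 on Vero cells (1.5 × 10^5 cells/well, grown 24 h). Infection at 100 PFU/well for 1 h at 37 °C, 5% CO2, then PBS (pH 7.0) wash. Test compound at several concentrations in 2X MEM, 2% FBS, 50% high-viscosity CMC overlay. Ribavirin positive control; medium and DMSO controls. After 4 days, crystal violet stain; plaque counts give % inhibition, EC50 by non-linear regression; SI = CC50/EC50.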

[2] = Cytotoxicity by MTT assay in Vero cells; type: cell-based; settings: African green monkey, Vero cells (African green monkey kidney)
Summary of the method: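 Vero cells at 2.7 × 10^5 cells/mL in MEM with 5% FBS, held 24 h at 37 °C, 5% CO2. Medium replaced by two-fold serial dilutions of test compound from DMSO stocks, or DMSO; medium-only cell controls. Incubation 4 days at 37 °C, then MTT (5 mg/mL solution) for 4 h. Formazan dissolved in DMSO, absorbance read at 540 nm. CC50 from % viability by regression.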

| SMILES | EC90 ([1]; Zika virus, Vero) | EC50 ([1]; Zika virus, Vero) | Selectivity index (SI) [1] | CC50 at 4 days [2] |
| --- | --- | --- | --- | --- |
| CC(C)c1cc2c(cc1O)[C@@]1(C)CCC[C@@](C)(C=O)[C@@H]1CC2 [Compound 8, 18-oxoferruginol] | 20.8 ± 3.75 µM | 2.6 ± 0.07 µM | 13.51 | 35.1 ± 5.2 µM |
| NC(=O)c1ncn([C@@H]2O[C@H](CO)[C@@H](O)[C@H]2O)n1 [Ribavirin, reference compound] | – | 98.5 ± 6.46 µM | 26.25 | 2590 µM |
